Measured values from ChEMBL document CHEMBL2321726, “Identification of selective inhibitors for human neuraminidase isoenzymes using C4,C7-modified 2-deoxy-2,3-didehydro-N-acetylneuraminic acid (DANA) analogues” (J Med Chem, 2013).

Assays:
Sialidase-4 = target: T1, Sialidase-4 (Homo sapiens, UniProt Q8WWR8); assay: Inhibition of human neuraminidase 4 using 4MU-NANA as substrate after 30 mins by fluorescence assay
T1 sequence (Q8WWR8 whole entry): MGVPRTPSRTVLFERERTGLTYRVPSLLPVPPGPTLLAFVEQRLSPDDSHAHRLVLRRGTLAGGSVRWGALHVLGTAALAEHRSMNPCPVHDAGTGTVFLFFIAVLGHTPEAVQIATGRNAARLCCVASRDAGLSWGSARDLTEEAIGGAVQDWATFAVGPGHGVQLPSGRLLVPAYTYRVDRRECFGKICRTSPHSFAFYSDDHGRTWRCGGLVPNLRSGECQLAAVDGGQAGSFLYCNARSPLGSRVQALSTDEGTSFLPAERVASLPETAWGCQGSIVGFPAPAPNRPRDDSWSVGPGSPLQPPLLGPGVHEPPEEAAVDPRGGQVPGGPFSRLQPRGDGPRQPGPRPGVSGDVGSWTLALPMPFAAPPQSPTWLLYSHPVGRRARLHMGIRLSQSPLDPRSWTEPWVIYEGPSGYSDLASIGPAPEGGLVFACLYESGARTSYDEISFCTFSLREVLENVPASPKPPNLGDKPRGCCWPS
Method in brief: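 GST-fusion enzyme, assayed in 0.1 M sodium acetate pH 4.5. Inhibitor diluted 3-fold serially from 1 mM final, incubated 15 min at 37 °C with enzyme, then 4MU-NANA (50 μM final) 30 min at 37 °C. Four replicates; IC50 from nonlinear regression.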

Sialidase-3 [1] = target: T2, Sialidase-3 (Homo sapiens, UniProt Q9UQ49); assay: Inhibition of human neuraminidase 3 expressed in Escherichia coli using 4MU-NANA as substrate after 30 mins by fluorescence assay
T2 sequence (Q9UQ49 whole entry): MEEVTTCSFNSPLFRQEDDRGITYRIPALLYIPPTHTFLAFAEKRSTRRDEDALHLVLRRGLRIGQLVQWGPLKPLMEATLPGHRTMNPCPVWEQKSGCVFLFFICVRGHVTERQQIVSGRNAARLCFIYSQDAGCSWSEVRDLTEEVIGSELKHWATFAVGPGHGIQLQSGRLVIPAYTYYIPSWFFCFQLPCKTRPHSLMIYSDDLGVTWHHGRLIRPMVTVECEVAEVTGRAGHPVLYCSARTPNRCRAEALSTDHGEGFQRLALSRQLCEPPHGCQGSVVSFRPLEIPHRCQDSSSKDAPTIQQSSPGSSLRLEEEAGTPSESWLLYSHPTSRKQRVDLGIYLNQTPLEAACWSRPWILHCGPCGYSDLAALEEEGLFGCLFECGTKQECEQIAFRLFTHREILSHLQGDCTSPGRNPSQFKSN
Method in brief: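 Enzyme made in E. coli as N-terminal MBP fusion. 0.1 M sodium acetate pH 4.5. 3-fold serial inhibitor dilutions from 1 mM final, 15 min preincubation with enzyme at 37 °C, then 4MU-NANA 50 μM final for 30 min at 37 °C. Glycinate pH 10.7 stop, fluorescence 365/445 nm. Quadruplicate points; IC50 by nonlinear regression.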

Sialidase-1 = Sialidase-1 (Homo sapiens, UniProt Q99519); assay: Inhibition of human neuraminidase 1 using 4MU-NANA as substrate after 30 mins by fluorescence assay
Method in brief: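 NEU1 purified per earlier protocol as complex with β-galactosidase and cathepsin A. 0.1 M sodium acetate, pH 4.5. Inhibitor in 3-fold serial dilutions from 1 mM final, preincubated with enzyme 15 min at 37 °C. 4MU-NANA (50 μM final) added, 30 min at 37 °C. Four replicates; IC50 by nonlinear regression.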

Neuraminidase = Neuraminidase (Vibrio cholerae, UniProt Q5IB64); assay: Inhibition of Vibrio cholerae neuraminidase
Sialidase-3 [2] = target: T2, Sialidase-3; assay: Inhibition of human neuraminidase 3 expressed in Escherichia coli using 4MU-NANA as substrate measured for every 30 seconds for 60 mins by fluorescence assay
Method in brief: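 Product formation at 37 °C read every 30 s for 60 min (ex 365/em 445 nm). Initial linear rates; Lineweaver–Burk slopes plotted against inhibitor concentration and fitted for Ki.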

Compound	IC50 (Sialidase-4) [µM]	IC50 (Sialidase-3 [1]) [µM]	IC50 (Sialidase-1) [µM]	IC50 (Neuraminidase) [µM]	Ki (Sialidase-3 [2]) [µM]
CC(=O)N[C@H]1[C@H](CNNCc2ccc(-c3ccccc3)cc2)OC(C(=O)O)=C[C@@H]1O	200	70	> 1000	> 1000	–
CC(=O)N[C@H]1[C@H]([C@H](O)[C@H](O)CO)OC(C(=O)O)=C[C@@H]1O [NEU5AC2EN]	–	6.3	–	170	2.2
CC(=O)N[C@@H]1[C@@H](N=[N+]=[N-])C=C(C(=O)O)O[C@H]1CNNc1ccccc1	> 1000	20	> 1000	> 1000	11
CC(=O)N[C@@H]1[C@@H](N=[N+]=[N-])C=C(C(=O)O)O[C@H]1CNc1ccc(-c2ccccc2)cc1	210	50	> 1000	> 1000	–
CC(=O)N[C@H]1[C@H](CNc2ccccc2)OC(C(=O)O)=C[C@@H]1O	> 1000	370	> 1000	> 1000	–
CC(=O)N[C@@H]1[C@@H](N=[N+]=[N-])C=C(C(=O)O)O[C@H]1CNc1ccccc1	300	440	> 1000	> 1000	–
CC(=O)N[C@@H]1[C@@H](N=[N+]=[N-])C=C(C(=O)O)O[C@H]1CN(Cc1ccccc1)OCc1ccccc1	350	24	> 1000	> 1000	–
CC(=O)N[C@H]1[C@H](CNCc2ccccc2)OC(C(=O)O)=C[C@@H]1O	> 1000	> 1000	> 1000	470	–
CC(=O)N[C@H]1[C@H](CNc2ccccc2)OC(C(=O)O)=C[C@@H]1N	> 1000	540	> 1000	> 1000	–
CC(=O)N[C@H]1[C@H]([C@H](O)[C@H](O)CO)OC(C(=O)O)=C[C@@H]1N=[N+]=[N-]	1000	54	360	540	–
CC(=O)N[C@H]1[C@H]([C@H](O)[C@H](O)CO)OC(C(=O)O)=C[C@@H]1N	720	180	> 1000	> 1000	–
CC(=O)N[C@@H]1[C@@H](N=[N+]=[N-])C=C(C(=O)O)O[C@H]1CNOCc1ccccc1	> 1000	24	> 1000	550	8
